Reference: ChEMBL document CHEMBL1681735, “One step synthesis of 2-hydroxymethylisoflavone and their osteogenic activity” (2011)
Active and inactive are the calls of the source. The calls are words filed in the database; no cut-off is given here.

Legend:
Calvarial cell [1] = experiment: (§1) Induction of osteogenic activity in rat Calvarial cells assessed as fold increase in BMP-2 gene expression after 48 hrs by qPCR relative to untreated control; format: functional
Method in brief: (§2)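 Osteoblasts cultured with or without compound for 48 h, then qPCR. Cycling: 95 °C 5 min, then 40 cycles of 94 °C 2 min, 62 °C 30 s annealing/extension and 72 °C 30 s. Normalized to GAPDH. Compared with vehicle-treated cells; mean SEM, n = 3.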

Calvarial cell [2] = experiment: Induction of osteoblast differentiation in rat Calvarial cells assessed as increase in alkaline phosphatase activity at 10^-12 to 10^-6 M by spectrophotometry; format: functional, cell-based
Method in brief: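 Rat calvarial osteoblasts trypsinized at 70–80% confluence (0.02% trypsin-EDTA). 2 × 10³ cells seeded in α-MEM with 10% FBS plus 50 µg/ml ascorbate and 10 mM glycerophosphate. Exposed to 10^-12 to 10^-6 M for 48 h; isoformononetin 10^-8 M as positive control. Total ALP read at 405 nm with PNPP 10 mmol/L in diethanolamine buffer (1 mol/L, pH 9.8), 0.5 mmol/L MgCl₂. Mean SEM, n = 6.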

Calvarial cell [3] = experiment: (§3) Induction of osteogenic activity in rat Calvarial cells assessed as fold increase in OCN gene expression after 48 hrs by qPCR relative to untreated control; format: functional; method in brief: as §2
Calvarial cell [4] = experiment: (§4) Induction of osteogenic activity in rat Calvarial cells assessed as fold increase in Runx-2 gene expression after 48 hrs by qPCR relative to untreated control; format: functional; method in brief: as §2
[5] = as §1; format: functional, Calvarial cell; method in brief: as §2
[6] = as §3; format: functional, Calvarial cell; method in brief: as §2
[7] = as §4; format: functional, Calvarial cell; method in brief: as §2

SMILES | Activity (Calvarial cell [1]) | Activity (Calvarial cell [2]) | Activity (Calvarial cell [3]) | Activity (Calvarial cell [4]) | fold change (FC) [5] | fold change (FC) [6] | fold change (FC) [7]
COc1ccc(-c2c(CO)oc3cc(O)ccc3c2=O)cc1 | inactive | Active | inactive | inactive | – | – | –
COc1ccc(-c2c(CO)oc3ccccc3c2=O)c(O)c1 | – | Active | – | – | 2 | 2 | 8
O=c1c(-c2ccccc2)c(CO)oc2ccccc12 | – | Active | inactive | inactive | 2.5 | – | –
O=c1c(-c2ccccc2)c(CO)oc2cc(O)ccc12 | inactive | Active | inactive | – | – | – | 6.5
